The values below come from ChEMBL document CHEMBL1127414 (J Med Chem, 1994).

The target in experiment [1] is T1, Squalene synthase (Mus musculus) (UniProt P53798).
T1 sequence (whole entry): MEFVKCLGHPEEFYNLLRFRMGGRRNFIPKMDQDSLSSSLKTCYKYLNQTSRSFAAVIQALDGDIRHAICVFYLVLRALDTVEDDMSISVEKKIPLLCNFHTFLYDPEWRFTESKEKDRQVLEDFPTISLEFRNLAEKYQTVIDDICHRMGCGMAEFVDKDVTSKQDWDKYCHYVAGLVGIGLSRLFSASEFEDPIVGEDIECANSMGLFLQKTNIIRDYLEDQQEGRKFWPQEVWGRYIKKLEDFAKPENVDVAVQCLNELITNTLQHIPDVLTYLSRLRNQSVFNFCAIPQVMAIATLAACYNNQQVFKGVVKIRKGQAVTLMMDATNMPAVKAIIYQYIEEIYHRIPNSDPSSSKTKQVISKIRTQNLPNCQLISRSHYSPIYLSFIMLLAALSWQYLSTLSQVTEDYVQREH
As to the kind of experiment: Tested for the effective dose required for the incorporation of [5-3H]-mevalonolactone into cholesterol by in vivo mouse assay by peroral administration. In kind it is functional, organism-based. In a few lines: (§1)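 Female Swiss Webster mice (~25 g), six per group, dosed po by gavage with inhibitor suspended in 5% emulphor. 30 min later, 0.5 μCi/mouse [5-3H]mevalonolactone in saline given sc. Livers removed 30 min after that and saponified in KOH/EtOH overnight at 55 °C, then petroleum-ether extracted. Nonsaponifiable dpm counted. Compounds first tested at a single dose (typically 12 or 24 mg/kg).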

Experiment [2] deals with Mus musculus. As to the kind of experiment: Tested for its ability to inhibit the incorporation of [5-3H]-mevalonolactone into cholesterol by in vivo mouse assay by peroral administration at a dose of 6 mg/kg. The format is functional. To be noted: route oral. In a few lines: as §1
The target of experiment [3] is T2, Squalene synthase (Rattus norvegicus) (UniProt Q02769).
T2 sequence (whole entry): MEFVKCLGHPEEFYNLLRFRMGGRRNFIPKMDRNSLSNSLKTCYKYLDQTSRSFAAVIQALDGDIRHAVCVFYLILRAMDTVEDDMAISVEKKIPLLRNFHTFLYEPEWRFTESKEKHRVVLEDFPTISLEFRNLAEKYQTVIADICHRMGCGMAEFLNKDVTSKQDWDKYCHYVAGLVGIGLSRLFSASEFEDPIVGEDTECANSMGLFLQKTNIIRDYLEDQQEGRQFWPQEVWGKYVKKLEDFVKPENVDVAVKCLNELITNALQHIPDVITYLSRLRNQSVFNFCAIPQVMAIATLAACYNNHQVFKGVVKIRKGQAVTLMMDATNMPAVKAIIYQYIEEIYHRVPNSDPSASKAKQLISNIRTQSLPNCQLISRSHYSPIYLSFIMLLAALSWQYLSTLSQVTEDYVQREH
As to the kind of experiment: concentration required to inhibit rat liver squalene synthase enzyme relative to control (L-694,599). In a few lines: (§2)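 Enzyme from rat liver. […] Inhibitors added in DMSO (0.3% final) as 3-fold serial dilutions, usually up to 30 ng/mL (about 40 nM). IC50 read from % inhibition vs log concentration.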

Experiment [4] has as its system Aspergillus fumigatus. As to the kind of experiment: Concentration required to inhibit growth of MF 4839 strain of Aspergillus fumigatus. The format is functional. An outline of the steps: (§3)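 Broth microdilution against a panel of clinically relevant fungal strains. Read-out was the minimum fungicidal concentration in μg/mL.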
The subject of experiment [5] is Candida parapsilosis. As to the kind of experiment: Concentration required to inhibit growth of MY 1010 strain of Candida parapsilosis. The format is functional. To be noted: Lodderomyces parapsilosis. An outline of the steps:
as §3

Experiment [6] has as its system Candida albicans. As to the kind of experiment: Concentration required to inhibit growth of MY 1055 strain of Candida albicans. The format is functional. An outline of the steps: as §3
Experiment [7] concerns Candida albicans. As to the kind of experiment: Concentration required to inhibit growth of MY 1750 strain of Candida albicans. In kind it is functional. In a few lines: as §3
The subject of experiment [8] is Candida tropicalis. As to the kind of experiment: Concentration required to inhibit growth of MY 1012 strain of Candida tropicalis. The format is functional. An outline of the steps: as §3
Experiment [9] concerns Cryptococcus neoformans. As to the kind of experiment: Concentration required to inhibit growth of MY 1051 strain of Cryptococcus neoformans. The format is functional. An outline of the steps: as §3
For experiment [10], the system named is Cryptococcus neoformans. As to the kind of experiment: Concentration required to inhibit growth of MY 2061 strain of Cryptococcus neoformans. In kind it is functional. In a few lines:
as §3

Experiment [11] deals with HepG2. As to the kind of experiment: Concentration required to inhibit cholesterol synthesis in Hep G2 cells. The format is functional, cell-based. The settings on record: Homo sapiens. In a few lines:
(§4)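 Hep G2 cells held 2 days in lipoprotein-depleted FBS to stimulate sterol synthesis, then given inhibitor in serum-free medium for 2 h. 15 μCi [5-3H]mevalonate (0.2 mCi/mmol) added for 1 h. Cells washed and saponified, and radioactivity counted by scintillation.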

The subject of experiment [12] is Mus musculus. As to the kind of experiment: Tested for its ability to inhibit the incorporation of [5-3H]-mevalonolactone into cholesterol by in vivo mouse assay by peroral administration at dose 100 mg/kg. The settings on record: route oral. In kind it is functional. In a few lines: as §1
In experiment [13] the test system is Mus musculus. As to the kind of experiment: Tested for its ability to inhibit the incorporation of [5-3H]-mevalonolactone into cholesterol by in vivo mouse assay by peroral administration not active at dose 40 mg/kg; NA = Not active. The format is functional, organism-based. The arrangement: dose 40 mg/kg. In a few lines:
as §1

Experiment [14] concerns Trichophyton benhamiae. As to the kind of experiment: Concentration required to inhibit growth of MF 4864 strain of Trichophyton mentagrophytes. In kind it is functional, Arthroderma benhamiae. An outline of the steps:
as §3

For experiment [15], the system named is HepG2. As to the kind of experiment: Concentration required to inhibit cholesterol synthesis in Hep G2 cells relative to control (IC50 of L-694,599). In kind it is functional, Homo sapiens. In a few lines: as §4
Experiment [16] concerns Mus musculus. As to the kind of experiment: (§5) Tested for its ability to inhibit the incorporation of [5-3H]-mevalonolactone into cholesterol by in vivo mouse assay by peroral administration at a dose of 40 mg/kg. The format is functional. To be noted: route oral. An outline of the steps: as §1
Experiment [17] addresses T3, Squalene synthase (Rattus norvegicus, UniProt Q02769).
T3 sequence (Q02769 whole entry): T2 sequence (whole entry)
As to the kind of experiment: Tested for inhibition against squalene synthase enzyme in rat liver.

Experiment [18] concerns the target T2, Squalene synthase (Rattus norvegicus). As to the kind of experiment: Concentration required to inhibit rat liver squalene synthase enzyme relative to control (L-694,599). In a few lines:
as §2

Experiment [19] concerns squalene synthase (Saccharomyces cerevisiae). As to the kind of experiment: Compound required to inhibit 50% activity of yeast squalene synthase enzyme relative to control (L-694,599).
Experiment [20] concerns Mus musculus. The experiment is described as §5. In kind it is ADME, organism-based. The settings on record: po. Also on record: dose 40 mg/kg, route oral. In a few lines:
as §1

For experiment [21], the system named is HepG2. As to the kind of experiment: Concentration of compound required to inhibit cholesterol synthesis in Hep G2 cells relative to control (IC50 of L-694,599). In kind it is functional, Homo sapiens. An outline of the steps: as §4

By ED50 is commonly meant the dose that gives a 50% effect, or the effect in half of the subjects. Lower therefore signals an effect at a small dose. In general, inhibition in vivo refers to how much of the control response was suppressed. Low values mean little suppression, high ones strong suppression. The IC50 is the midpoint of a concentration-inhibition curve. A higher IC50 goes with weaker potency. The inhibition is the drop in the measured response relative to a control, in per cent.

Values after ≈ are worked out from the molar mass of the structure shown. Active and inactive are the calls of the source. The calls are words filed in the database; no cut-off is given here.

For the molecule `C=C(CCC12OC(C(=O)O)C(O)(C(=O)O)C(C(=O)O)(O1)[C@H](O/C(S)=N/C(C)C)[C@H]2O)[C@@H](OC(C)=O)[C@H](C)Cc1ccccc1` (some centres not stated), the ED50 in [1] is over 6 mg/kg. Besides, in [2], testing at 6 mg/kg gave an inhibition in vivo of 9%. In [3], the Relative activity is 0.01.
For `C=C(CCC12OC(C(=O)O)C(O)(C(=O)O)C(C(=O)O)(O1)[C@H](OC(=O)/C=C/[C@@H](C)C[C@@H](C)CC)[C@H]2O)[C@@H](OC(C)=O)[C@H](C)Cc1ccccc1` (some centres not stated) [ZARAGOZIC ACID A], the MFC came to 32 µg/mL (≈ 46.3 µM) in experiment [4]; 8 µg/mL (≈ 11.6 µM) in [5]; 16 µg/mL (≈ 23.2 µM) in experiment [6]; 8 µg/mL (≈ 11.6 µM) in experiment [7]; 2 µg/mL (≈ 2.9 µM) in experiment [8]; 1 µg/mL (≈ 1.45 µM) in [9]. Also, the MFC in [10] turned out to be 1 µg/mL (≈ 1.45 µM); in [14], 4 µg/mL (≈ 5.79 µM). Also, the IC50 in experiment [11] came to 6000 nM. In [12], this molecule gave an inhibition in vivo at 100 mg/kg of 50%. Moreover, the inhibition entry in experiment [13] was “inactive”.
Consider `C=C(CCC12OC(C(=O)O)C(O)(C(=O)O)C(C(=O)O)(O1)[C@H](OC(=O)CCCCCCCCCCC)[C@H]2O)[C@@H](OC(C)=O)[C@H](C)Cc1ccccc1` (some centres not stated), for which the MFC came out at 8 µg/mL (≈ 11.1 µM) in experiment [4]; 8 µg/mL (≈ 11.1 µM) in experiment [5]; 4 µg/mL (≈ 5.55 µM) in experiment [6]; 8 µg/mL (≈ 11.1 µM) in [7]; 8 µg/mL (≈ 11.1 µM) in experiment [8]; 2 µg/mL (≈ 2.77 µM) in experiment [9]. Moreover, the MFC in [10] is 0.12 µg/mL (≈ 0.166 µM); in experiment [14], 4 µg/mL (≈ 5.55 µM). Further, the values for the half-maximal inhibitory concentration (IC50) in [11] and in experiment [17] were 1700 nM and 0.8 nM, respectively. In addition, the Relative activity in experiment [15] came out at 3.24; in experiment [18] it was 0.29; in experiment [19], 3.13. Moreover, at 40 mg/kg the inhibition in vivo in experiment [16] was 20%.
As for `C=C(CCC12OC(C(=O)O)C(O)(C(=O)O)C(C(=O)O)(O1)[C@H](OC(=O)OCCCCCCCCCCCC)[C@H]2O)[C@@H](OC(C)=O)[C@H](C)Cc1ccccc1` (some centres not stated), the half-inhibitory concentration (IC50) in [11] amounted to 1900 nM; in experiment [17] it was 0.19 nM. In addition, the Relative activity in experiment [15] amounted to 4.36; in experiment [3], 0.47. In addition, the inhibition at 40 mg/kg in experiment [20] was 5%.
Regarding `C=C(CCC12OC(C(=O)O)C(O)(C(=O)O)C(C(=O)O)(O1)[C@H](OC(=O)CCCCCCC)[C@H]2O)[C@@H](OC(C)=O)[C@H](C)Cc1ccccc1` (some centres not stated), the IC50 in [11] turned out to be 9600 nM; in experiment [17], 0.66 nM. Besides, the Relative activity in experiment [18] was 0.17; in experiment [21] it was 0.57.
